ChEMBL document CHEMBL2062453, “Lead optimization through VLAK protocol: new annelated pyrrolo-pyrimidine derivatives as antitumor agents” (2012)

How the values were obtained:
Assay type in all cases: functional
CCRF-CEM = assay: Cytotoxicity against human CCRF-CEM cells after 48 hrs by SRB assay
How it was run: (§1)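 NCI 60-cell five-dose screen. Cells grown in RPMI 1640 with 5% FBS and 2 mM glutamine, plated at 5000–40,000 cells/well, and preincubated 24 h at 37 °C in 5% CO2. Time-zero plates fixed with TCA. Five serial dilutions of DMSO stock added, then 48 h exposure. TCA fixation, 0.4% SRB staining, absorbance read at 515 nm. GI50 from [(Ti−Tz)/(C−Tz)]×100 = 50.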

MOLT-4 = assay: Cytotoxicity against human MOLT4 cells after 48 hrs by SRB assay; conditions: MOLT-4, 48 h
How it was run: (§2)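 Five-dose screen, 10-fold or ½-log dilutions, compound stock in DMSO. Cells were in RPMI 1640 with 5% FBS and 2 mM glutamine at 5000–40,000 cells/well, preincubated 24 h, 37 °C, 5% CO₂, with a time-zero plate TCA-fixed. After 48 h drug exposure, cells were TCA-fixed and stained with 0.4% SRB, read at 515 nm. GI50, TGI and LC50 were derived from time-zero, control and test absorbances.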

RPMI-8226 = assay: Cytotoxicity against human RPMI8226 cells after 48 hrs by SRB assay; conditions: RPMI-8226, 48 h; how it was run: as §2
A549 = assay: Cytotoxicity against human A549 cells after 48 hrs by SRB assay; conditions: A549, 48 h; how it was run: as §1
HOP-62 = assay: Cytotoxicity against human HOP62 cells after 48 hrs by SRB assay; conditions: HOP-62, 48 h; how it was run: as §1
NCI-H460 = assay: Cytotoxicity against human NCI-H460 cells after 48 hrs by SRB assay; conditions: NCI-H460, 48 h; how it was run: as §2
HCT-116 = assay: Cytotoxicity against human HCT116 cells after 48 hrs by SRB assay; conditions: HCT-116, 48 h; how it was run: as §1
HCT-15 = assay: Cytotoxicity against human HCT15 cells after 48 hrs by SRB assay; conditions: HCT-15, 48 h; how it was run: as §1
KM12 = assay: Cytotoxicity against human KM12 cells after 48 hrs by SRB assay; conditions: KM12, 48 h; how it was run: as §1
SW-620 = assay: Cytotoxicity against human SW620 cells after 48 hrs by SRB assay; conditions: SW-620, 48 h
How it was run: (§3)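 NCI 60-panel five-dose screen. Cells in RPMI 1640 with 5% FBS and 2 mM glutamine, plated at 5000–40,000 cells/well and preincubated 24 h at 37 °C under 5% CO2. Five 10-fold or half-log dilutions were added from a DMSO stock for 48 h. Cells were TCA-fixed (SR settled cells: 16% final), SRB-stained and read at 515 nm. GI50 was taken where (Ti−Tz)/(C−Tz)×100 = 50.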

SF-268 = assay: Cytotoxicity against human SF268 cells after 48 hrs by SRB assay; conditions: SF-268, 48 h; how it was run: as §2
SF-539 = assay: Cytotoxicity against human SF539 cells after 48 hrs by SRB assay; conditions: SF-539, 48 h; how it was run: as §2
SNB-75 = assay: Cytotoxicity against human SNB75 cells after 48 hrs by SRB assay; conditions: SNB-75, 48 h; how it was run: as §2
Malme-3M = assay: Cytotoxicity against human MALME-3M cells after 48 hrs by SRB assay; how it was run: as §1
SK-MEL-28 = assay: Cytotoxicity against human SK-MEL-28 cells after 48 hrs by SRB assay; conditions: SK-MEL-28, 48 h; how it was run: as §2
UACC-62 = assay: Cytotoxicity against human UACC62 cells after 48 hrs by SRB assay; conditions: UACC-62, 48 h; how it was run: as §3
OVCAR-3 = assay: Cytotoxicity against human OVCAR3 cells after 48 hrs by SRB assay; conditions: OVCAR-3, 48 h; how it was run: as §2
OVCAR-4 = assay: Cytotoxicity against human OVCAR4 cells after 48 hrs by SRB assay; conditions: OVCAR-4, 48 h; how it was run: as §2
OVCAR-5 = assay: Cytotoxicity against human OVCAR5 cells after 48 hrs by SRB assay; conditions: OVCAR-5, 48 h; how it was run: as §2
786-0 = assay: Cytotoxicity against human 786-0 cells after 48 hrs by SRB assay; conditions: 786-0, 48 h; how it was run: as §1
A498 = assay: Cytotoxicity against human A498 cells after 48 hrs by SRB assay; conditions: A498, 48 h; how it was run: as §1
ACHN = assay: Cytotoxicity against human ACHN cells after 48 hrs by SRB assay; how it was run: as §1
SN12C = assay: Cytotoxicity against human SN12C cells after 48 hrs by SRB assay; how it was run: as §2
TK-10 = assay: Cytotoxicity against human TK10 cells after 48 hrs by SRB assay; conditions: TK-10, 48 h; how it was run: as §3
DU-145 = assay: Cytotoxicity against human DU145 cells after 48 hrs by SRB assay; conditions: DU-145, 48 h; how it was run: as §1
MCF7 = assay: Cytotoxicity against human MCF7 cells after 48 hrs by SRB assay; conditions: MCF7, 48 h; how it was run: as §1
Hs-578T = assay: Cytotoxicity against human Hs578T cells after 48 hrs by SRB assay; how it was run: as §1
T47D = assay: Cytotoxicity against human T47D cells after 48 hrs by SRB assay; how it was run: as §3

CSC1=Nc2c(c(C)c(-c3ccccc3)n2CCCCl)C2=NC(=O)CN12
GI50 (CCRF-CEM): 5.13 µM
LC50 (CCRF-CEM): > 100 µM
TGI (CCRF-CEM; read-out: pTGI (converted)): > 100 µM
GI50 (MOLT-4): 3.89 µM
LC50 (MOLT-4): > 100 µM
TGI (MOLT-4; read-out: pTGI (converted)): > 100 µM
GI50 (RPMI-8226): 3.72 µM
LC50 (RPMI-8226): > 100 µM
TGI (RPMI-8226; read-out: pTGI (converted)): 66.1 µM
GI50 (A549): 7.76 µM
LC50 (A549): > 100 µM
TGI (A549; read-out: pTGI (converted)): 66.1 µM
GI50 (HOP-62): 11 µM
LC50 (HOP-62): > 100 µM
TGI (HOP-62; read-out: pTGI (converted)): 63.1 µM
GI50 (NCI-H460): 3.72 µM
LC50 (NCI-H460): 56.2 µM
TGI (NCI-H460; read-out: pTGI (converted)): 15.1 µM
GI50 (HCT-116): 3.16 µM
LC50 (HCT-116): > 100 µM
TGI (HCT-116; read-out: pTGI (converted)): 47.9 µM
GI50 (HCT-15): 4.07 µM
LC50 (HCT-15): > 100 µM
TGI (HCT-15; read-out: pTGI (converted)): 21.4 µM
GI50 (KM12): 4.17 µM
LC50 (KM12): 81.3 µM
TGI (KM12; read-out: pTGI (converted)): 18.6 µM
GI50 (SW-620): 4.79 µM
LC50 (SW-620): > 100 µM
TGI (SW-620; read-out: pTGI (converted)): 53.7 µM
GI50 (SF-268): 8.51 µM
LC50 (SF-268): > 100 µM
TGI (SF-268; read-out: pTGI (converted)): 47.9 µM
GI50 (SF-539): 3.39 µM
LC50 (SF-539): 39.8 µM
TGI (SF-539; read-out: pTGI (converted)): 14.1 µM
GI50 (SNB-75): 2.82 µM
LC50 (SNB-75): 67.6 µM
TGI (SNB-75; read-out: pTGI (converted)): 11.7 µM
GI50 (Malme-3M): 8.32 µM
LC50 (Malme-3M): 58.9 µM
TGI (Malme-3M; read-out: pTGI (converted)): 23.4 µM
GI50 (SK-MEL-28): 10.2 µM
LC50 (SK-MEL-28): 63.1 µM
TGI (SK-MEL-28; read-out: pTGI (converted)): 25.1 µM
GI50 (UACC-62): 2.09 µM
LC50 (UACC-62): 38 µM
TGI (UACC-62; read-out: pTGI (converted)): 11.5 µM
GI50 (OVCAR-3): 8.32 µM
LC50 (OVCAR-3): > 100 µM
TGI (OVCAR-3; read-out: pTGI (converted)): 36.3 µM
GI50 (OVCAR-4): 6.76 µM
LC50 (OVCAR-4): > 100 µM
TGI (OVCAR-4; read-out: pTGI (converted)): 44.7 µM
GI50 (OVCAR-5): 11.5 µM
LC50 (OVCAR-5): > 100 µM
TGI (OVCAR-5; read-out: pTGI (converted)): 38 µM
GI50 (786-0): 8.51 µM
LC50 (786-0): > 100 µM
TGI (786-0; read-out: pTGI (converted)): 61.7 µM
GI50 (A498): 3.89 µM
LC50 (A498): 53.7 µM
TGI (A498; read-out: pTGI (converted)): 15.1 µM
GI50 (ACHN): 9.55 µM
CC50 (ACHN; read-out: pLC50 (the source's name) (converted)): > 100 µM
TGI (ACHN; read-out: pTGI (converted)): 38 µM
GI50 (SN12C): 6.31 µM
LC50 (SN12C): > 100 µM
TGI (SN12C; read-out: pTGI (converted)): 38.9 µM
GI50 (TK-10): 8.51 µM
LC50 (TK-10): > 100 µM
TGI (TK-10; read-out: pTGI (converted)): 77.6 µM
GI50 (DU-145): 11.5 µM
LC50 (DU-145): 61.7 µM
TGI (DU-145; read-out: pTGI (converted)): 26.9 µM
GI50 (MCF7): 3.39 µM
LC50 (MCF7): 77.6 µM
TGI (MCF7; read-out: pTGI (converted)): 16.6 µM
GI50 (Hs-578T): 6.31 µM
LC50 (Hs-578T): > 100 µM
TGI (Hs-578T; read-out: pTGI (converted)): 34.7 µM
GI50 (T47D): 2.63 µM
LC50 (T47D): 95.5 µM
TGI (T47D; read-out: pTGI (converted)): 11 µM
